# High-throughput results deposited in PubChem BioAssay by The Scripps Research Institute Molecular Screening Center.
# Shown are actives, neighbours in structure and some others; about 2.5% of the full set was active somewhere.
# Fh CTSL1 inh = counter-screen for PFM18AAP inhibitors: inhibitors of F. hepatica cathepsin L1; inhibition, % at 5.96 µM; 0.49% of 300,000 active; recombinant F. hepatica cathepsin L1, Z-Leu-Arg-MCA fluorescence;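 active = inhibition above the mean of all tested compounds plus 3 SD, set per screening campaign, cut at about 17% in these data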
# GSTO1 inh = counter-screen for RBBP9 inhibitors: inhibitors of human GSTO1. recombinant GSTO1, activity-based probe fluorescence polarization. inhibition, % at 5.96 µM. 1.1% of 300,000 active;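 active = inhibition above the campaign mean inhibition plus 3 SD, cut at about 35% in these data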
# Target sequence (P78417 whole entry, looked up): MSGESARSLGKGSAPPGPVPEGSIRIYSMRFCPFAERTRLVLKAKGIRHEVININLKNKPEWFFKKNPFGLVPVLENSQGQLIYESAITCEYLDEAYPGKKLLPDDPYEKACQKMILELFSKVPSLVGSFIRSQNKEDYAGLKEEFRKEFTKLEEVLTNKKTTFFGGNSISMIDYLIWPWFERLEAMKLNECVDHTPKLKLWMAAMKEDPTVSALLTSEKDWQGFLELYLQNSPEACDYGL
# TDP2 absorb = TDP2 (human) inhibition, absorbance primary screen. O95551. recombinant TDP2, T5PNP hydrolysis, p-nitrophenol absorbance 415 nm. inhibition, % at 12.8 µM. 0.34% of 370,000 active;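 active = inhibition above the mean of all tested compounds plus 3 SD, set per campaign, cut at about 25% in these data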
# Target sequence (O95551 whole entry, looked up): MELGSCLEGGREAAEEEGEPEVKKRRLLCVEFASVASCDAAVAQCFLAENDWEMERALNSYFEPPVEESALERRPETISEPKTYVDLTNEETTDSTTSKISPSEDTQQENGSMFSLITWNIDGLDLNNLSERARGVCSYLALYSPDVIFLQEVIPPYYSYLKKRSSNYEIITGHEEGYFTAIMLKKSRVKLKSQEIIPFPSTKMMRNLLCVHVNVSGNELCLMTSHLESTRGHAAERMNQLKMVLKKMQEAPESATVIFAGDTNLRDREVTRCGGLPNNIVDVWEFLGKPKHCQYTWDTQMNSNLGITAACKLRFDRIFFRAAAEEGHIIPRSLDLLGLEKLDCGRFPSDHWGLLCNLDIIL
#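 Assay system: Recombinant human TDP2 | Quantity: 120 nM TDP2 per well | Incubation: 2 h at 37 °C | Signal: Epi absorbance | Evaluation: Percent inhibition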
# PRMT1 FP inh = inhibitors of human PRMT1; Q99873; recombinant PRMT1, activity-based probe fluorescence polarization; 1.3% of 370,000 active; inhibition, % at 2.79 µM; AID 652257;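 active = inhibition above about 21% made by adding two undisclosed values, limit read from the data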
# PAD4 FP inh = inhibitors of human PAD4 | Q9UM07 | recombinant PAD4, RCA probe fluorescence polarization | inhibition, % at 6.36 µM | 0.41% of 330,000 active | AID 485272;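 active = percent inhibition above a cutoff equal to the mean of all tested compounds plus 3 SD, cut at about 15% in these data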
# Hits are given with their value; 0 = inactive; - = no result shown.
SMILES,Fh CTSL1 inh,GSTO1 inh,TDP2 absorb,PRMT1 FP inh,PAD4 FP inh
COc1ccc(NC(=O)CSc2nnc(-c3cccs3)o2)cc1Cl,-,-,0,0,-
Cc1ccc(C)n1-c1cccc(C(=O)O)c1,0,53,-,-,0
Cc1ccc([C@H]2C(C#N)=C(N)Oc3cc(C)oc(=O)c32)o1,0,0,0,22,0
COc1cc(SC)ccc1C(=O)Nc1ccon1,0,0,0,24,0
O=C(C1CCCO1)N1CCN(Cc2c(O)ccc3ccccc23)CC1 (stereo unspecified),0,0,0,23,0
CC1(C)CC(=O)C2=C(C1)OC(N)=C(C#N)C2C#Cc1ccccc1 (stereo unspecified),0,35,0,0,0
CCCCCCCCN1C(=O)[C@@H](CC(=O)NCc2ccc(OC)c(OC)c2)C[C@@]2(C(=O)OC)C1=C[C@H](C(C)C)O[C@@H]2C1CC1,-,-,0,0,-
O=c1[nH]c2ccccc2c(O)c1O,0,0,0,75.0,0
COC1=C(Nc2ccccc2)C(=O)c2ccccc2C1=O,0,48.6,0,0,0
CCC(C)Nc1nc(C)nc2c1nnn2Cc1ccccc1 (stereo unspecified),-,-,0,0,-
CN[C@H]1C[C@H]2c3[nH]c4c(-c5cccc(C)c5)cccc4c3CCN2C[C@H]1[C@H](C)O,-,-,0,0,-
CSc1nc2ccc(S(=O)(=O)N(C)C)cc2s1,0,0,0,0,0
O=Cc1ccc(-c2cccs2)s1,-,-,0,0,-
CCCCOc1ccc(-c2c(C(=O)Nc3ccccc3)c(C)[nH]c(=S)c2C#N)cc1,0,0,0,23.1,0
O=C(Nc1ccccc1)Nc1cccc2ccccc12,0,0,0,0,0
O=[N+]([O-])c1cc(CN2CCCC2)c2cccnc2c1O,0,46.7,-,-,0
CNC(=O)[C@H](C)[C@@H]1C[C@@]1(C)[C@@H](NC(=O)OCc1ccccc1)c1ccccc1,18.4,0,0,0,0
O=S(=O)(c1ccc(C2=CSC3=NCCN23)cc1)N1CCOCC1,0,0,0,24,0
Cc1cc(SCC(=O)c2ccc(O)c(O)c2)n2nc(C)c(-c3ccccc3)c2n1,0,35,0,0,0
CCCOc1ccc(N2C(=O)CC(SCCN)C2=O)cc1 (stereo unspecified),0,0,0,22,0
O=C(NCc1ccccc1Cl)c1ccc(Cn2cc(C(F)(F)F)ccc2=O)cc1,0,0,0,0,0
C[C@H]1COc2cc(Br)ccc2S(=O)(=O)N1Cc1cn(Cc2ccccc2)nn1,-,-,0,0,-
CCOc1ccc(N=C2NC(=O)C(CC(=O)Nc3ccccc3)S2)cc1 (stereo unspecified),19,0,0,0,0
Cc1ccc(NC(=O)CCCN2C(=O)/C(=C/C=C/c3ccccc3)SC2=S)cc1,0,0,0,0,0
COc1ccccc1/C=C/C(=O)c1cc(Br)ccc1OC(=O)c1ccco1,0,0,0,0,0
SMILES,Fh CTSL1 inh,GSTO1 inh,TDP2 absorb,PRMT1 FP inh,PAD4 FP inh
COc1ccccc1C(=O)n1ccc2ccc(-c3ccc4ccn(Cc5ccccc5)c4c3)cc21,-,-,0,0,-
Cc1c(Br)cc(C(=O)O)c(C)c1C,0,0,0,0,0
O=C(CC1(O)C(=O)Nc2ccc(Br)cc21)c1ccccc1 (stereo unspecified),-,-,0,0,-
C=CCOC(=O)N[C@@H](c1cccc(OC)c1)[C@@H](C)/C=C/CC(=O)O,-,-,0,0,-
Cc1ccc(NC2=C/C(=N/S(=O)(=O)c3cccs3)c3ccccc3C2=O)cc1C,18.6,0,0,0,0
COc1cc(C2C(C#N)=C(N)N(c3ccc(F)cc3)C3=C2S(=O)(=O)CC3)ccc1O (stereo unspecified),0,0,0,25,0
COc1ccc(-c2nc3c(-c4ccccc4)cnn3cc2C)cc1F,20,0,0,0,0
Cc1cc(C)cc(NC(=S)NCc2ccc3[nH]c4c(c3c2)CCCC4)c1,0,0,0,0,0
CCCCCc1c(O)c2ccccc2[nH]c1=O,0,0,0,0,0
O=S1(=O)c2ccc(Br)cc2OC[C@@H](Cc2ccccc2)N1Cc1cn(CCC2OCCCO2)nn1,-,-,0,0,-
CC(Oc1ccc2c(-c3ccccc3)cc(=O)oc2c1)C(=O)N1CCC[C@@H]1C(N)=O (stereo partly specified),42.4,0,0,0,0
CCNC(=S)NS(=O)(=O)c1ccccc1,0,0,0,0,0
O=C(Nc1nc2c(Br)cccc2s1)c1ccc2c(c1)OCCO2,-,-,0,0,-
Brc1cccc(-c2cnco2)c1,18,0,0,0,0
COc1ccccc1OC(C)C(=O)Nc1nc(-c2ccc(S(=O)(=O)N3CCOCC3)cc2)cs1 (stereo unspecified),0,0,0,0,0
COc1ccccc1CNC(=O)C(CC(C)C)NC(=O)C1CCC(C)CC1 (stereo unspecified),0,0,0,0,0
COC(=O)c1cc(-c2cc(Cl)cc(Cl)c2)c(=O)n2c1CCC2,-,-,0,0,-
CCOC(=O)C1=C(CSc2nc(C)cc(C)c2C#N)OC(N)=C(C#N)C1c1cccs1 (stereo unspecified),22.4,0,-,-,0
CC(CCN1CCC(C(O)(c2ccccc2)c2ccccc2)CC1)Oc1cccc(Cl)c1 (stereo unspecified),-,-,0,0,-
Cc1ccccc1CNC(=O)c1cccc2c1C(=O)N(Cc1cccnc1)C2,-,-,0,0,-
CC(C)(C)NC(=O)C1N(c2cccnc2)C(=O)C2C(C(=O)Nc3ccccc3F)C3(C)C=CC21O3 (stereo unspecified),0,0,0,22,0
CC(=O)N[C@@H]1C[C@@H]2O[C@H](CO)CC[C@@H]2O[C@@H]1CCc1ccc(C#CC2(O)CCCC2)cc1,-,-,0,0,-
O=C(CSc1nnnn1-c1ccc2c(c1)OCCO2)OC1CCCCC1,78,0,0,0,0
Cc1ccc(SCc2[nH]nc3c2C(c2ccc(C)o2)C(C#N)=C(N)O3)cc1 (stereo unspecified),0,37,0,0,0
COc1ccc(S(=O)(=O)N(C(=O)c2ccncc2)c2ccc3oc4c(c3c2)CCCC4)cc1,0,0,0,0,0
SMILES,Fh CTSL1 inh,GSTO1 inh,TDP2 absorb,PRMT1 FP inh,PAD4 FP inh
O=C(/C=C/c1ccc([N+](=O)[O-])s1)N1CCCCC1,0,35,0,0,0
Cn1c(=NC(=O)c2ccco2)sc2ccccc21,0,36,0,0,0
COc1ccc(C2Nc3ccccc3C(=O)N2Cc2cccnc2)cc1COc1c(C)cccc1C (stereo unspecified),-,-,0,0,-
CCC(C)(C)n1nnnc1C(c1cc2cc(C)ccc2[nH]c1=O)N1CCCc2ccccc21 (stereo unspecified),0,0,0,30.1,0
N#CCC[C@@H]1CC[C@]2(CCCN(S(=O)(=O)c3ccccc3)C2)O1,-,-,0,0,-
Cc1ccc(-n2c(SCC(=O)Nc3ccccc3-c3ccccc3)nnc2-c2ccccc2)cc1,-,-,0,0,-
CCCCNC(=O)OC1CCC12CCC(c1ccccc1)CC2 (stereo unspecified),-,-,0,0,-
N#Cc1ccc(NC(=O)COC(=O)CNC(=O)C2CCCCC2)cc1,31,0,0,0,0
